pIC50: −log10 of the molar value.
Key:
HCT-8 = assay: Antiproliferative activity against human HCT-8 cells assessed as inhibition of cell growth incubated for 72 hrs by CCK-8 assay; conditions: HCT-8, 72 h
MDA-MB-231 = assay: Antiproliferative activity against human MDA-MB-231 cells assessed as inhibition of cell growth incubated for 72 hrs by CCK-8 assay; conditions: MDA-MB-231, 72 h
HCT-116 [1] = assay: Antiproliferative activity against human HCT-116 cells assessed as inhibition of cell growth incubated for 72 hrs by CCK-8 assay; conditions: HCT-116, 72 h
[2] = Drug localization in endoplasmic reticulum of human HCT-8 cells at 250 nM incubated for 8 hrs by ER-tracker red based laser scanning confocal microscopic analysis; format: ADME, cell-based; conditions: hct-8, 8 h, 0.25 µM
Outline: (§1)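 HCT-8 (250 nM) and MDA-MB231 (500 nM) cells were seeded at 4 × 10^4 on slides for 24 h, then exposed to the probe for 8 h. After an HBSS wash, cells were stained with ER-Tracker Red for 20 min at 37 °C, washed twice with medium, and fixed in 4% formaldehyde for 2 min. Confocal imaging used probe ex 405/em 460 nm and tracker ex 587/em 615 nm.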

[3] = Drug uptake in human MDA-MB-231 cells incubated for 1 hrs by laser scanning confocal microscopic analysis; format: ADME, cell-based; conditions: mda-mb-231, 1 h, dose 0.25-2 µM
Outline: (§2)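 MDA-MB231 cells were seeded at 6 × 10^4 on slides for 24 h in DMEM with 10% FBS. Cells were then PBS-washed twice, fixed in 4% formaldehyde for 2 min, and imaged by confocal microscopy (ex 405, em 460 nm).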

[4] = Drug uptake in human MDA-MB-231 cells measured after compound washout by laser scanning confocal microscopic analysis; format: ADME, cell-based
[5] = Drug localization in endoplasmic reticulum of human MDA-MB-231 cells at 500 nM incubated for 8 hrs by ER-tracker red based laser scanning confocal microscopic analysis; format: ADME, cell-based; conditions: mda-mb-231, 8 h, 0.5 µM
Outline: as §1

[6] = Drug uptake in human MDA-MB-231 cells at 1 uM by laser scanning confocal microscopic analysis; format: ADME, cell-based; conditions: mda-mb-231, 1 h, TDE = time-dependent effect, time < 60 min
Outline: as §2

HCT-116 [7] = assay: Antiproliferative activity against human HCT-116 cells assessed as inhibition of cell growth by thymidine plus proliferation assay; format: functional, cell-based
HCT-116 [8] = assay: Antiproliferative activity against human HCT-116 cells assessed as inhibition of cell growth by Celltiter-Glo luminescence assay; format: functional, cell-based

## CC[C@H](C)[C@H]1C(=O)N[C@H](COC(=O)C2=CCC2)C(=O)N[C@@H](C(C)(C)O)C(=O)O[C@H](c2ccccc2)[C@H](C)/C=C/C=C(\C)[C@H](OC)C[C@@H]2O[C@@]2(C)C(=O)N1C
HCT-8
  pIC50: 8.54
MDA-MB-231
  pIC50: 7.36
HCT-116 [1]
  pIC50: 7.53

## CC[C@H](C)[C@H]1C(=O)N[C@H](COC(=O)c2cc3ccc(N(CC)CC)cc3oc2=O)C(=O)N[C@@H](C(C)(C)O)C(=O)O[C@H](c2ccccc2)[C@H](C)/C=C/C=C(\C)[C@H](OC)C[C@@H]2O[C@@]2(C)C(=O)N1C
[2]
  Drug uptake: Active
HCT-8
  pIC50: 7.28
[3]
  Drug uptake: Dose-Dependent Effect
MDA-MB-231
  pIC50: 6.85
[4]
  Drug uptake: Active
[5]
  Drug uptake: Active
[6]
  Drug uptake: Tde
HCT-116 [1]
  pIC50: 6.87

## CC[C@H](C)[C@H]1C(=O)N[C@H](COC(C)=O)C(=O)N[C@@H](C(C)(C)O)C(=O)O[C@H](c2ccccc2)[C@H](C)/C=C/C=C(\C)[C@H](OC)C[C@@H]2O[C@@]2(C)C(=O)N1C
HCT-8
  pIC50: 7.61
MDA-MB-231
  pIC50: 7.77
HCT-116 [1]
  pIC50: 7.76

## CC[C@H](C)[C@H]1C(=O)N[C@H](Cc2cc(Cl)c(O)c(Cl)c2)C(=O)N[C@@H](C(C)(C)O)C(=O)O[C@H](c2ccccc2)[C@H](C)/C=C/C=C(\C)[C@H](OC)C[C@@H]2O[C@@]2(C)C(=O)N1C
HCT-8
  pIC50: 7.96
HCT-116 [7]
  pIC50: 8.92
MDA-MB-231
  pIC50: 7.82
HCT-116 [1]
  pIC50: 8.38
HCT-116 [8]
  pIC50: 8.59

## CCCCCCCCCC(=O)OC[C@H]1NC(=O)[C@H]([C@@H](C)CC)N(C)C(=O)[C@]2(C)O[C@H]2C[C@@H](OC)/C(C)=C/C=C/[C@@H](C)[C@@H](c2ccccc2)OC(=O)[C@H](C(C)(C)O)NC1=O
HCT-8
  pIC50: 7.78
MDA-MB-231
  pIC50: 7.01
HCT-116 [1]
  pIC50: 7.12

## C=CC(=O)OC[C@H]1NC(=O)[C@H]([C@@H](C)CC)N(C)C(=O)[C@]2(C)O[C@H]2C[C@@H](OC)/C(C)=C/C=C/[C@@H](C)[C@@H](c2ccccc2)OC(=O)[C@H](C(C)(C)O)NC1=O
HCT-8
  pIC50: 7.45
MDA-MB-231
  pIC50: 7.09
HCT-116 [1]
  pIC50: 7.28

## CC[C@H](C)[C@H]1C(=O)N[C@H](COC(=O)c2sc(C)nc2C)C(=O)N[C@@H](C(C)(C)O)C(=O)O[C@H](c2ccccc2)[C@H](C)/C=C/C=C(\C)[C@H](OC)C[C@@H]2O[C@@]2(C)C(=O)N1C
HCT-8
  pIC50: 7.22
MDA-MB-231
  pIC50: 7.69
HCT-116 [1]
  pIC50: 8.54

## CC[C@H](C)[C@H]1C(=O)N[C@H](COC(=O)C2CC2)C(=O)N[C@@H](C(C)(C)O)C(=O)O[C@H](c2ccccc2)[C@H](C)/C=C/C=C(\C)[C@H](OC)C[C@@H]2O[C@@]2(C)C(=O)N1C
HCT-8
  pIC50: 7.71
MDA-MB-231
  pIC50: 7.21
HCT-116 [1]
  pIC50: 7.37

## CCCCC(=O)OC[C@H]1NC(=O)[C@H]([C@@H](C)CC)N(C)C(=O)[C@]2(C)O[C@H]2C[C@@H](OC)/C(C)=C/C=C/[C@@H](C)[C@@H](c2ccccc2)OC(=O)[C@H](C(C)(C)O)NC1=O
HCT-8
  pIC50: 7.74
MDA-MB-231
  pIC50: 7.34
HCT-116 [1]
  pIC50: 7.57

## CC[C@H](C)[C@H]1C(=O)N[C@H](COC(=O)/C=C/c2cc(F)cc(F)c2)C(=O)N[C@@H](C(C)(C)O)C(=O)O[C@H](c2ccccc2)[C@H](C)/C=C/C=C(\C)[C@H](OC)C[C@@H]2O[C@@]2(C)C(=O)N1C
HCT-8
  pIC50: 7.60
MDA-MB-231
  pIC50: 7.10
HCT-116 [1]
  pIC50: 7.63

## CC[C@H](C)[C@H]1C(=O)N[C@H](COC(=O)c2ccccc2)C(=O)N[C@@H](C(C)(C)O)C(=O)O[C@H](c2ccccc2)[C@H](C)/C=C/C=C(\C)[C@H](OC)C[C@@H]2O[C@@]2(C)C(=O)N1C
HCT-8
  pIC50: 7.63
MDA-MB-231
  pIC50: 7.40
HCT-116 [1]
  pIC50: 7.86

## CC[C@H](C)[C@H]1C(=O)N[C@H](COC(=O)/C=C/c2ccccc2)C(=O)N[C@@H](C(C)(C)O)C(=O)O[C@H](c2ccccc2)[C@H](C)/C=C/C=C(\C)[C@H](OC)C[C@@H]2O[C@@]2(C)C(=O)N1C
HCT-8
  pIC50: 7.56
MDA-MB-231
  pIC50: 7.34
HCT-116 [1]
  pIC50: 7.73

## CC[C@H](C)[C@H]1C(=O)N[C@H](CO)C(=O)N[C@@H](C(C)(C)O)C(=O)O[C@H](c2ccccc2)[C@H](C)/C=C/C=C(\C)[C@H](OC)C[C@@H]2O[C@@]2(C)C(=O)N1C
HCT-8
  pIC50: 7.49
MDA-MB-231
  pIC50: 7.53
HCT-116 [1]
  pIC50: 7.42

## CC[C@H](C)[C@H]1C(=O)N[C@H](COC(=O)C2CCCCC2)C(=O)N[C@@H](C(C)(C)O)C(=O)O[C@H](c2ccccc2)[C@H](C)/C=C/C=C(\C)[C@H](OC)C[C@@H]2O[C@@]2(C)C(=O)N1C
HCT-8
  pIC50: 7.36
MDA-MB-231
  pIC50: 7.68
HCT-116 [1]
  pIC50: 7.42

## CC[C@H](C)[C@H]1C(=O)N[C@H](COC(=O)CCC(=O)O)C(=O)N[C@@H](C(C)(C)O)C(=O)O[C@H](c2ccccc2)[C@H](C)/C=C/C=C(\C)[C@H](OC)C[C@@H]2O[C@@]2(C)C(=O)N1C
HCT-8
  pIC50: 6.94
MDA-MB-231
  pIC50: 7.28
HCT-116 [1]
  pIC50: < 6.70

## CC[C@H](C)[C@H]1C(=O)N[C@H](COC(=O)c2ccncc2)C(=O)N[C@@H](C(C)(C)O)C(=O)O[C@H](c2ccccc2)[C@H](C)/C=C/C=C(\C)[C@H](OC)C[C@@H]2O[C@@]2(C)C(=O)N1C
HCT-8
  pIC50: 7.24
MDA-MB-231
  pIC50: 7.49
HCT-116 [1]
  pIC50: 7.99

From ChEMBL document CHEMBL5230173, “Site-directed late-stage diversification of macrocyclic nannocystins facilitating anticancer SAR and mode of action studies” (RSC Med Chem, 2023)
